The values that follow come from article PMC6401406 (Theranostics, 2019).

Where two headings read alike, the source gives them in different places.

Series [1] is classed as in vivo, Sprague-Dawley rats. Conditions: for Tmax: male, Sprague-Dawley, rat, iv, 30 mg/kg. In short, it runs like this:
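Male 8-week-old Sprague-Dawley rats were acclimated ≥1 week, fasted 12 h, then given a single i.v. 30 mg kg-1 dose. Lung, liver, kidney, spleen, heart and heparinized plasma were collected at 0, 10, 30, 60, 120 and 240 min. Organs were saline-washed and stored at -80 °C. Sections underwent MALDI MSI with internal-standard correction; homogenates underwent LC-MS/MS. Identity was confirmed by accurate mass and tandem MS. Mean ± SD, three animals.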

The conditions of series [2]: cited from earlier work.
The conditions of series [3]: cited from earlier work. The source holds these as a separate data set.

Consider demethylated tetrandrine, for which the “Time of maximum concentration of demethylated metabolite in liver” value in series [1] (rat liver after i.v. tetrandrine 30 mg kg^-1) is on record as 4 h. Besides, the “Detection of metabolite in liver tissue” value in series [1] (rat liver after i.v. tetrandrine, MALDI MSI, accurate mass and tandem MS) is recorded as “detected”.
For `COc1ccc2cc1Oc1ccc(cc1)C[C@H]1c3cc(c(OC)cc3CCN1C)Oc1c(OC)c(OC)cc3c1[C@H](C2)N(C)CC3` [tetrandrine, Tetrandrine], the time to peak (Tmax) is 30 min in series [1] (kidney), 120 min in series [1] (liver) and 10 min in series [1] (lung). In addition, the Distribution within kidney result in series [1] (rat kidney, 60 min post-dose, 3D MALDI imaging) is recorded as “mainly distributed in the cortex of kidney”. Further, the “Half-life (t1/2) in blood versus heart” value in series [2] (after i.v. administration) is given as “generally similar”. In addition, in series [2], the “Uptake efficiency in spleen versus other tissues” value is “higher in spleen than other tissues”. Also, in series [2] (post-dose, spleen), the Tmax in spleen was 270 min. The Relatively non-toxic dose entry in series [3] is recorded as “up to 90 mg kg^-1 body weight”.
